Compound activity from PubChem.
CHOP inh: inhibitors of CHOP induction in ER stress response; inhibition, % at 10 µM; AID 2732; CHO-K1 CHOP-promoter luciferase, tunicamycin-induced, 15-18 h; 3.8% of 220,000 active;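 active means compounds that reduced the stress-induced luciferase reporter signal by more than about 70% of percent inhibition, limit read from the data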;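 further: 0% = tunicamycin plus vehicle and 100% = wells without tunicamycin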
CHOP UPR activ: activators of apoptotic arm of unfolded protein response (CHOP); CHO-CHOP luciferase reporter, UPR activation, luminescence; percent of tunicamycin response over DMSO baseline; activation, % at 10 µM; 0.34% of 330,000 active;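 active means at 10 µM dose, activation of 40% or more, normalized to positive control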;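 further: 100% = tunicamycin at 10 µg/mL and 0% = DMSO alone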
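Test system: CHO-CHOP cells, stable luciferase reporter of PERK-eIF2a-CHOP signalling | Quantity: 500 CHO-CHOP cells per well | Buffer or medium: F12 plus 10% serum | Compound dosing: 10 µM single point, 0.5% DMSO | Schedule: 6 h compound treatment, 37 °C | Signal: Luciferase luminescence | Control set: Tunicamycin high control, DMSO low control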
TLR4-MyD88 BLA: TLR4-MyD88 interaction inhibition in cells; O00206+Q99836; HeLa CL3-4 TLR4/MyD88 BLA complementation, FRET ratio; inhibition, % at 8.4 µM; 0.18% of 200,000 active; in the data active means inhibition above about 25%;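 further: 0% = vehicle and 100% = reference inhibitor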
NOD2-RIPK2 inh: blocks binding of human NOD2 to RIPK2 | O43353 | CHO BLA complementation NOD2-RIPK2, CCF4 ratio | inhibition, % at 4.98 µM | 0.38% of 360,000 active | AID 624267; in the data active means inhibition above about 21%;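 further: 0% = vehicle only and 100% = reference blocker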
Target sequence (O43353 whole entry, looked up): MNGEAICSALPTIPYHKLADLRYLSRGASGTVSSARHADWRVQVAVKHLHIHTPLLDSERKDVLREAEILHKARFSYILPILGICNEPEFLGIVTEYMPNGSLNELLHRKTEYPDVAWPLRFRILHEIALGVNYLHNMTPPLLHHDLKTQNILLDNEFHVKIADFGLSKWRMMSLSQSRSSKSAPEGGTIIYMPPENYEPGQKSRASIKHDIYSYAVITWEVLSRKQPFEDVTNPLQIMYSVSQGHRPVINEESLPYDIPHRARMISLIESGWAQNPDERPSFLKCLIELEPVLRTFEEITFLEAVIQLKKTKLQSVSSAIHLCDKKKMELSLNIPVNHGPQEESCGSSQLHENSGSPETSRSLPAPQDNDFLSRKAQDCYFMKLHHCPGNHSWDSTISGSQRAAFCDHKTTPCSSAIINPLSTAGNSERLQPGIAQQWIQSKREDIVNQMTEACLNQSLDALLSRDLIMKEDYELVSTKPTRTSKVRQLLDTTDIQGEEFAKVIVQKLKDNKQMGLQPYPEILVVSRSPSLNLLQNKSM
XBP1 UPR activ: adaptive UPR (XBP1) activation | CHO-XBP1 luciferase reporter, IRE1-XBP1 UPR activation, luminescence; percent of tunicamycin response, DMSO as zero | activation, % at 20 µM | 0.33% of 330,000 active | AID 463104;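 active means versus positive control, 20 µM dose yields 30% or more activation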;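 further: 100% = tunicamycin at 10 µg/mL and 0% = DMSO only wells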
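Assay system: IRE1-XBP1 luciferase reporter CHO line. Input: 1000 cells/well. Buffer or medium: F12 with 10% serum. Doses: 20 µM, 1% DMSO. Times: overnight seeding at 37 °C, 6 h compound treatment at 37 °C. Technique: Steady-Glo luciferase glow luminescence, 10 min after reagent addition.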
TLR9-MyD88 block: TLR9-MyD88 interaction inhibition. CHO BLA complementation TLR9-MyD88, CCF4 FRET ratio. inhibition, % at 4.98 µM. 0.21% of 340,000 active;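 active means inhibition above the mean over all tested compounds plus 3 SD, cut at about 21% in these data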;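 further: 0% = DMSO only wells and 100% = clavulanate BLA inhibitor control wells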
Starred values were filed as active, the others as inactive; . = no result shown. Shown is part of a subset that was picked to be rich in hits.

SMILES | CHOP inh | CHOP UPR activ | TLR4-MyD88 BLA | NOD2-RIPK2 inh | XBP1 UPR activ | TLR9-MyD88 block
Cc1ccc(-n2ncc3c(N4CCCC4)ncnc32)c(C)c1 | -23.1 | 4.0 | -0.2 | -8.7 | -1.7 | 2.0
CC(CCC(C)C(C)(C)C)[C@@H]1CC[C@H]2C3C[C@H](OS(O)(=S)=S)[C@H]4C[C@H](OS(O)(=S)=S)[C@@H](OS(O)(=S)=S)C[C@]4(C)[C@H]3CC[C@]12C (stereo not given in full) (tested in a mixture with another compound) | . | 0.0 | . | 23.9* | -1.6 | 2.3
Cc1cc(S(=O)(=O)NC(=O)[C@H]2O[C@@H](n3cnc4c(N)ncnc43)[C@H](O)[C@@H]2O)ccc1Br | . | . | . | -10.2 | . | .
COc1ccc(-c2nc(-c3ccccc3)c(-c3cc([N+](=O)[O-])ccc3C)[nH]2)cc1O | 74.0* | 15.2 | -8.9 | -6.9 | -7.0 | 3.2
COc1ccc(Sc2nnc(-c3ccccc3)cc2C#N)cc1 | 90.3* | 0.4 | 5.2 | 0.6 | -2.4 | -6.8
CC(C)(C)NS(=O)(=O)c1ccc(NC(=O)C(Sc2ccccc2)c2ccccc2)cc1 (stereo not given) | 75.1* | 0.4 | 6.7 | -1.0 | 2.3 | 2.5
COCCCn1cnnc1SCc1nc2sc(C(C)=O)c(C)c2c(=O)[nH]1 | 8.0 | -1.1 | . | 6.8 | 0.3 | -3.5
CN(C)c1ccc(C=c2c3ccccc3n3c2cc(-c2ccccc2)[n+]3C)cc1 | . | . | . | 13.1 | . | -11.8
CC(=O)c1ccc(Nc2nc(C(C)N)cs2)cc1 (stereo not given) | . | . | . | 4.2 | . | .
c1ccc(-c2noc(CSc3nnc(Cc4cccs4)n3-c3ccccc3)n2)cc1 | 13.6 | 0.8 | 0.1 | -2.4 | -0.4 | 7.3
CC(C)(C)c1ccc(SCCc2cccnc2)cc1 | -33.5 | 7.5 | . | 0.6 | 0.6 | 10.2
O=C(Nc1cc(C(F)(F)F)ccc1F)C1CCCCC1 | 39.6 | -1.9 | 14.6 | -4.4 | 1.6 | 0.6
CCNC(=O)C1(C)CCCN(Cc2ccc(Oc3ccccc3)cc2)C1 (stereo not given) | . | . | . | -13.3 | . | .
Cc1ccccc1OCc1nc2ccccc2c(=O)n1/N=C/c1cn[nH]c1-c1ccccc1 | 85.3* | 4.2 | -0.9 | -10.0 | 2.8 | -8.7
Cc1cccc(-n2ncc3c(N4CCC(C)CC4)ncnc32)c1 | 73.2* | 4.2 | 1.5 | 7.4 | -3.1 | -1.2
Cc1ccc2nc(N3C(=O)C(O)=C(C(=O)c4ccco4)C3c3cccs3)sc2c1 (stereo not given) | 93.8* | 2.7 | -4.8 | -1.6 | 3.2 | 1.6
COc1cccc(Oc2cn[nH]c2-c2ccc(OC)cc2O)c1 | 83.7* | 0.1 | -3.6 | 5.7 | 2.2 | -5.5
C(=Cc1cccnc1)c1ccncc1 | . | . | . | -4.9 | . | -1.4
NS(=O)(=O)c1ccc(N=Nc2c(O)ccc3ccccc23)cc1 | 73.6* | -3.7 | -4.6 | 9.2 | -3.3 | -4.1
Cc1ccc(S(=O)(=O)N2C[C@H]3N(C(=O)OC(C)C)N(C(=O)OC(C)C)C[C@H](OC(=O)NC4CCCC4)[C@@]3(O)C2)cc1 | . | . | . | 1.9 | . | -6.2
Cc1cccc2c1N(C)C(=O)C2=O | -2.0 | 1.5 | -13.4 | -5.4 | -3.3 | 5.0
COCCn1c(-c2ccc(OC)cc2)nc2ccccc21 | 14.1 | 1.0 | -6.0 | -0.6 | 4.1 | 4.0
CCC1CCC(C(=O)NC(C(=O)Nc2ccc3c(c2)OCCO3)C(C)C)CC1 (stereo not given) | 83.3* | 0.2 | 8.9 | -16.5 | -0.7 | -2.3
N#CCc1ccc(NS(=O)(=O)c2ccc(C3CCCCC3)cc2)cc1 | 81.1* | . | -3.5 | 11.4 | . | -9.5
CC1(Cc2ccc3c(c2)OCO3)C(=O)Nc2c(Cl)ccc(Cl)c21 (stereo not given) | . | . | . | 3.5 | . | .
SMILES | CHOP inh | CHOP UPR activ | TLR4-MyD88 BLA | NOD2-RIPK2 inh | XBP1 UPR activ | TLR9-MyD88 block
CCc1ccc(NC(=O)c2cnc(N3CCN(c4ccccn4)CC3)c3ccccc23)cc1 | 74.9* | 9.5 | -1.3 | -13.1 | -2.2 | .
O=C(NC1CCCCC1)C(c1ccnc2ccccc12)n1c(=O)c(-c2ccccc2)nc2ccccc21 (stereo not given) | . | . | . | -19.4 | . | .
CCN(CC)CCC(c1ccc(N(C)C)cc1)c1c(OC)cc(OC)c2c(-c3ccccc3)cc(=O)oc12 (stereo not given) | 24.3 | 0.2 | . | 4.4 | 4.2 | -5.4
CCOC(=O)C1CCN(Cc2ccccc2C(F)(F)F)CC1 | 27.2 | 0.3 | -3.8 | -22.2 | -0.7 | -3.8
Cc1ccc2nc(-c3ccc(NC(=O)CN4C(=O)NC(C)(c5ccc(OC(F)F)cc5)C4=O)cc3)sc2c1 (stereo not given) | 76.3* | 5.3 | -7.2 | -1.7 | 10.9 | 1.0
O=C(Nc1cccc(S(=O)(=O)N2CCOCC2)c1)c1cn(-c2ccccc2)nc1-c1ccc(F)cc1 | 72.5* | 8.3 | -2.1 | -5.2 | -0.7 | -3.4
CCCOc1ccc(S(=O)(=O)NCCCN2CCOCC2)c2ccccc12 | 71.2* | -1.8 | 0.0 | -1.9 | -3.6 | -0.8
O=C(NC1CCCCCC1)c1cc2n(n1)C(C(F)(F)F)CC(c1ccco1)N2 (stereo not given) | 74.1* | -3.2 | -11.2 | 2.5 | -2.2 | -9.6
CC(CCC(=O)NN)C1CCC2C3CCC4CC(O)CCC4(C)C3CCC12C (stereo not given) | . | . | . | -5.6 | . | 3.1
CCOc1cc(C(=O)OCC(=O)Nc2cc(C)on2)ccc1OCC(C)C | 94.0* | 0.3 | 2.7 | -3.2 | -3.2 | -0.1
COC(=O)c1sc(NC(=O)c2cc(-c3ccccc3)nc3ccccc23)c(C#N)c1C | 75.5* | 8.4 | 2.1 | 7.2 | 0.2 | -13.7
COc1ccc(S(=O)(=O)N(CCc2ccccc2)CC(=O)N/N=C/c2ccc3c(c2)OCO3)cc1 | 33.0 | 0.7 | 3.8 | 2.8 | -0.3 | -2.3
CCOc1nc(-c2ccccc2Cl)ccc1C#N | 70.7* | -2.1 | 1.8 | -0.1 | -0.4 | 1.3
COc1ccc(C(c2c(O)ccc3ccccc23)N2CCOCC2)c(OC)c1 (stereo not given) | -44.9 | 28.0 | -5.8 | 48.3* | 10.0 | 0.8
c1ccc(CCNc2ncnc3c2nnn3Cc2ccccc2)cc1 | 88.9* | -0.4 | 1.6 | -1.8 | 0.8 | -0.5
Cc1noc(C)c1S(=O)(=O)N(C)C[C@H]1OCc2cnnn2CCCC(=O)N([C@@H](C)CO)C[C@H]1C | . | . | . | 1.5 | . | -2.0
COc1ccc(CNc2nc(-c3cccnc3)nn2C(=O)CC(C)C)cc1 | 83.5* | -0.4 | 6.3 | -3.9 | -4.6 | -4.2
O=C1CCCC(=O)N1c1ccc(N2CCN(c3ccccc3)CC2)c([N+](=O)[O-])c1 | 11.0 | -1.4 | 3.6 | -3.0 | -1.0 | 3.2
CCCC(C)C(=O)Nc1nc(C)c(-c2csc(Nc3ccc(Cl)cc3)n2)s1 (stereo not given) | 73.5* | 7.6 | 7.0 | -4.3 | -2.0 | -0.5
O=C(c1cc(-c2cccc(O)c2)on1)N1CCN(C(c2ccccc2)c2ccccc2)CC1 | 78.0* | 9.4 | 0.9 | -10.2 | 1.8 | 2.2
Cc1ccc(OCC(=O)Nc2cccc(S(=O)(=O)NC3=NCCCCC3)c2)cc1C | . | 2.2 | . | 3.2 | -5.0 | 0.9
CCCC(=O)n1nc(-c2cccnc2)nc1NCc1ccccc1 | 70.2* | . | -7.4 | -21.7 | . | -2.5
Cc1onc(-c2c(Cl)cccc2Cl)c1NC(=O)NC1CCSC1 (stereo not given) | 8.9 | -0.8 | . | -5.4 | -1.6 | .
